Series [1] concerns the target T1, Monoglyceride lipase (Rattus norvegicus, UniProt Q8R431).
T1 sequence (Q8R431 whole entry): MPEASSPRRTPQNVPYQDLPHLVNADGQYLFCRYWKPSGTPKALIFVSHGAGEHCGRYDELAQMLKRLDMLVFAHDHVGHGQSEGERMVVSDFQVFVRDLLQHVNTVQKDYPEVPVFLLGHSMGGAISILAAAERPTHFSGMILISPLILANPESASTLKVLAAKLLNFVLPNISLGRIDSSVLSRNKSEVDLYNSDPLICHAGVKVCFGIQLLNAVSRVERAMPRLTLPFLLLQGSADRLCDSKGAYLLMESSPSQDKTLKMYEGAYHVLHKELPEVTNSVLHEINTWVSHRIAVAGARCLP
Kind of series: Inhibition of recombinant rat MGL expressed in human HeLa cells using 2-oleoylglycerol as substrate preincubated for 10 mins followed by substrate addition and measured after 10 mins by LC-MS analysis. In kind it is cell-based.

Series [2] addresses Monoglyceride lipase (Rattus norvegicus, UniProt Q8R431, C201A). Kind of series: Inhibition of recombinant rat MGL C201A mutant expressed in human HeLa cells using 2-oleoylglycerol as substrate preincubated for 10 mins followed by substrate addition and measured after 10 mins by LC-MS analysis. The format is cell-based.
Series [3] has as its target Monoglyceride lipase (Rattus norvegicus, UniProt Q8R431, C208A). The series is described as follows: Inhibition of recombinant rat MGL C208A mutant expressed in human HeLa cells using 2-oleoylglycerol as substrate preincubated for 10 mins followed by substrate addition and measured after 10 mins by LC-MS analysis. In kind it is cell-based.
Series [4] concerns the target Monoglyceride lipase (Rattus norvegicus, UniProt Q8R431, C201A/C208A). Kind of series: Inhibition of recombinant rat MGL C201A/C208A mutant expressed in human HeLa cells using 2-oleoylglycerol as substrate preincubated for 10 mins followed by substrate addition and measured after 10 mins by LC-MS analysis.
In series [5] the test system is N2a. Kind of series: Protection against H2O2-induced toxicity in mouse Neuro2a cells assessed as reduction in LDH release at 1 uM preincubated for 30 mins followed by H2O2 challenge and measured after 24 hrs. The format is functional, cell-based. In outline: (§1)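 Neuro-2a cells seeded 5×10^3/well, after 24 h pretreated with agents 30 min, then H2O2 300 µM for 24 h; LDH release into medium measured by absorbance with cytotoxicity detection kit; mean ± SEM; t test or one-way ANOVA with Dunnett's.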

Series [6] concerns N2a. Kind of series: Protection against H2O2-induced toxicity in mouse Neuro2a cells assessed as reduction in LDH release at 1 uM preincubated for 30 mins followed by H2O2 challenge and measured after 24 hrs in presence of CB1 receptor antagonist rimonabant. The format is functional, cell-based. The essentials:
as §1

Series [7] is described as follows: Drug metabolism in pH 7.4 phosphate buffered saline assessed as N-(2-phenylethyl)-2-[[2-(2-phenylethylcarbamoyl)phenyl]disulfanyl]benzamide formation at 100 uM measured after 60 mins in presence of N-(2-phenylethyl)-2-sulfanyl-benzamide by HR-MS analysis. The essentials: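 Compound 100 μM final (from 10 mM DMSO stock, 1% DMSO) with GSH 200 μM final in 10 mM PBS pH 7.4 at 37 °C; species quantified at t = 60 min by LC/UV (210/254 nm) and HR-MS (Orbitrap, ESI); mean ± SEM, n = 3-4.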

Series [8] in a line: Glutathione reactivity in pH 7.4 phosphate buffered saline assessed as GSH-adduct formation by measuring GSH level at 100 uM measured after 60 mins by HR-MS analysis. As to conditions: buffer, pH 7.4, 1 h. The format is ADME. In outline: (§2)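 BTZ 100 µM final (from 10 mM DMSO stock, 1% DMSO final) with GSH 200 µM final in 10 mM PBS pH 7.4 at 37.0 °C; sampled at 60 min (steady state). GSH, GSSG and BTZ quantified by LC/UV (210 nm for GSH/GSSG, 254 nm for BTZ) against PBS standard curves; products identified by HR-MS (Orbitrap). Mean ± SEM, n = 3-4.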

Series [9] in a line: Glutathione reactivity in pH 7.4 phosphate buffered saline assessed as GSH-adduct formation by measuring oxidized GSH level at 100 uM measured after 60 mins by HR-MS analysis. The format is ADME. As to conditions: buffer, pH 7.4, 1 h. The essentials: as §2
Series [10] is described as follows: Glutathione reactivity in pH 7.4 phosphate buffered saline assessed as GSH-adduct formation by measuring parent compound level at 100 uM measured after 60 mins by HR-MS analysis. In kind it is ADME. As to conditions: buffer, pH 7.4, 1 h, BLD = below limit of detection. In outline: as §2
Series [11] is described as follows: Tmax in C57BL6 mouse plasma at 10 mg/kg, ip by LC-MS/MS analysis. In kind it is ADME, organism-based. In outline:
(§3)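 Adult male C57/BL6 mice, n=4 per group, single 10 mg/kg i.p. dose, saline vehicle. Plasma and brain collected at set times after injection. Brains homogenized in acetonitrile with 0.1% formic acid and passed through lipid-removal cartridges. Compound quantified by LC-MS/MS on C18 with formic acid water/methanol step gradient; LOQ 0.1 ng/mL, linear 0.1-100.0 ng/mL.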

Series [12] can be described thus: Tmax in C57BL6 mouse brain at 10 mg/kg, ip by LC-MS/MS analysis. In kind it is ADME, organism-based. The essentials:
as §3

Series [13] in a line: Ratio of drug level in brain to plasma of C57BL6 mouse at 10 mg/kg, ip by LC-MS/MS analysis. The format is ADME, organism-based. The essentials:
as §3

Series [14] has as its system Mus musculus. Kind of series: In vivo inhibition of MGL in C57BL6 mouse assessed as increase in 2-AG level at 10 mg/kg, ip measured after 2 hrs by LC-MS/MS analysis. The format is functional, organism-based. In outline: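 Adult male C57/BL6 mice, n=4 per group, single 10 mg/kg i.p. dose, saline vehicle; brains collected 2 h post-injection; lipids extracted from homogenate and 2-AG measured by LC-MS (triple quadrupole, ESI positive, isocratic C18); two-tailed t test or ANOVA with Dunnett's.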

The source made the active and inactive calls. No cut-off for these calls is given here.

Chain of Monoglyceride lipase (Rattus norvegicus, UniProt Q8R431, C208A) (Q8R431 whole entry C208A): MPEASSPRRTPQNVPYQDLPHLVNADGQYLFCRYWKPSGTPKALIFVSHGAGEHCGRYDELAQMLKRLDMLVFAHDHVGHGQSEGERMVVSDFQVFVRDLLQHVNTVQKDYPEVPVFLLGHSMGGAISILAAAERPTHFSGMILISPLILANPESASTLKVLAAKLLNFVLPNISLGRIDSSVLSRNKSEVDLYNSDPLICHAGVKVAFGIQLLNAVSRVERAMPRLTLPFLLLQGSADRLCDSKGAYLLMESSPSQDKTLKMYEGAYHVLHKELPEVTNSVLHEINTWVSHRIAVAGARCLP
Chain of Monoglyceride lipase (Rattus norvegicus, UniProt Q8R431, C201A) (Q8R431 whole entry C201A): as the sequence (Q8R431 whole entry C208A) above, with C201A, A208C counted along it
Chain of Monoglyceride lipase (Rattus norvegicus, UniProt Q8R431, C201A/C208A) (Q8R431 whole entry C201A/C208A): as the sequence (Q8R431 whole entry C208A) above, with C201A counted along it

`O=c1ccsn1CCc1ccccc1`: the IC50 in series [1] amounted to 759 nM. For the compound `O=c1c2ccccc2sn1NCCCCCNn1sc2ccccc2c1=O`, the IC50 in series [1] was found to be 11.5 nM; in series [2], 230 nM; in series [3], 220 nM; in [4] it was 1460 nM. Consider `O=C(O)c1ccc(CNn2sc3ccccc3c2=O)cc1`, for which the IC50 in [1] was found to be 278 nM. For the compound `O=c1c2ccccc2sn1CCCCCCN1CCCCC1`, the IC50 in [1] came out at 195 nM.

For `O=c1c2cc([N+](=O)[O-])ccc2sn1CCc1ccccc1`, in series [1], the IC50 was found to be 163 nM.

For the compound `O=c1c2ccccc2sn1NCc1ccccc1`, the IC50 in series [1] is 19.5 nM; in [2], 54.4 nM; in series [3], 44.9 nM; in series [4], 782 nM. In the case of `O=c1c2ccccc2sn1NCc1ccc(-c2ccccc2)cc1`, in series [1], the IC50 was found to be 322 nM.

As to `Cc1cccc2c(=O)n(CCc3ccccc3)sc12`, in series [1], the IC50 is 13100 nM. In the case of `O=c1c2ccccc2sn1C1CCCCC1`, the half-inhibitory concentration (IC50) in series [1] is 55.5 nM. As for `O=c1c2ccc(O)cc2sn1CCc1ccccc1`, the concentration for half-maximal inhibition (IC50) in series [1] amounted to 2550 nM. Take `COC(=O)c1ccc(CNn2sc3ccccc3c2=O)cc1`: the half-maximal inhibitory concentration (IC50) in [1] was 93.9 nM.

Take `O=c1c2ccccc2sn1CCc1ccc2ccccc2c1`: in [1], the IC50 worked out at 54.2 nM. As to `O=C(Oc1ccc([N+](=O)[O-])cc1)N1CCC(C(O)(c2ccc3c(c2)OCO3)c2ccc3c(c2)OCO3)CC1`, the result in series [5] was Active. Further, in series [6], the result was inactive. `O=c1c2ccccc2sn1CCc1ccccc1`: the Drug metabolism entry in series [7] was “Metabolite detected”. Also, the figures for the Activity in series [8], in series [9] and in series [10] were 73.4 µM, 61.8% and “Bld”, respectively. Moreover, the outcome in [5] was Active. Also, the result in series [6] was inactive. Further, the Tmax in series [11] and in series [12] was 15 min each time. For the same compound, the BPR in series [13] is recorded as 4.5%. Further, in [14], the inhibition entry was “Active”. `O=c1c2ccc([N+](=O)[O-])cc2sn1CCc1ccccc1`: the IC50 in [1] was found to be 238 nM. Same read-out and setting: under `Cn1sc2ccccc2c1=O` stands 59.5 nM. As for `O=c1c2ccccc2sn1NCCCCCCNn1sc2ccccc2c1=O`, the IC50 in series [1] is 16.8 nM; in [2], 114 nM; in [3] it was 82.7 nM; in [4], 2080 nM. Consider `COc1ccc2sn(CCc3ccccc3)c(=O)c2c1`, for which the IC50 in series [1] is 568 nM. `O=c1c2ccccc2sn1CCc1cccc2ccccc12`: in series [1], the IC50 amounted to 21.8 nM. Consider `O=c1[nH]sc2ccccc12`, for which the IC50 in [1] worked out at 306 nM. `COc1ccc2c(=O)n(CCc3ccccc3)sc2c1`: in [1], the IC50 turned out to be 512 nM. The same measure, in the same setting: under `CN(Cc1ccccc1)n1sc2ccccc2c1=O` stands 189 nM; under `O=c1c2cc(O)ccc2sn1CCc1ccccc1`, 135 nM.

These data come from ChEMBL document CHEMBL4354821, “Benzisothiazolinone Derivatives as Potent Allosteric Monoacylglycerol Lipase Inhibitors That Functionally Mimic Sulfenylation of Regulatory Cysteines” (J Med Chem, 2020).
